{"data": "Measured values from different studies", "target": "NUAK family SNF1-like kinase 2 (NUAK2, Homo sapiens, UniProt Q9H093)", "One construct used (Q9H093 1-628)": "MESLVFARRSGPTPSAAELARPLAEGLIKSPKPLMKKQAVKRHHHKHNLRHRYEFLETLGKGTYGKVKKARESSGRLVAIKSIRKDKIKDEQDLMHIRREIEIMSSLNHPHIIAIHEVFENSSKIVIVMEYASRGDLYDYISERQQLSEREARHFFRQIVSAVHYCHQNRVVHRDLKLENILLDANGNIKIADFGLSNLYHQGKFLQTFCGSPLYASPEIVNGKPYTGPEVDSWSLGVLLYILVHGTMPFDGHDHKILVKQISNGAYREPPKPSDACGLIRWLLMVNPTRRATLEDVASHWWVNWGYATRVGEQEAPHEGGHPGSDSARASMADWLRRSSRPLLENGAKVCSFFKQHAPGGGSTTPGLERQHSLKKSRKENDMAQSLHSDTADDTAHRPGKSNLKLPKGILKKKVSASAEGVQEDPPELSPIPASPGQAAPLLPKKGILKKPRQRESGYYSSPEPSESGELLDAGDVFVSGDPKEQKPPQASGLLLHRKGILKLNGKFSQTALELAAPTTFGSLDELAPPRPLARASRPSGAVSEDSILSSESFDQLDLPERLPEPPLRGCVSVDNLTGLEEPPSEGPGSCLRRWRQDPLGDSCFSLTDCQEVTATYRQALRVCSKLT", "note": "Compare with care: the assays were run in different laboratories."}
{"assay": "cell-free assay, competition with immobilised ligand", "setting": "1 µM", "remaining binding [%]": 88, "SMILES": "COc1cc(-c2cn(C3CCc4ccccc4N(CC(F)(F)F)C3=O)nn2)ccc1-n1ccc(C)n1 (stereo not shown)"}
{"assay": "binding, competition with immobilised ligand", "setting": "1 µM", "remaining binding [%]": 0.4, "SMILES": "O=C(c1ccc(Nc2ncc(Cl)c(-c3ccc(Cl)s3)n2)cc1)N1CCC(N2CCCC2)CC1"}
{"assay": "cell-free assay, competition with immobilised ligand", "setting": "1 µM", "remaining binding [%]": 100, "SMILES": "O=C(O)[C@H]1[C@H](Cn2nnc3ccccc3c2=O)CC[C@@H]1C(=O)c1ccc(OCCC2CCOCC2)cc1"}
{"assay": "cell-free assay, competition with immobilised ligand", "setting": "10 µM", "remaining binding [%]": 74, "SMILES": "CC(C)(C)c1ccc(-c2nc(CBr)nn2-c2cccc(O)c2)cc1"}
{"assay": "cell-free assay, competition with immobilised ligand", "setting": "1 µM", "remaining binding [%]": 100, "SMILES": "CS(=O)(=O)NCC[C@H](NC(=O)c1cncc2c1cnn2-c1ccc(F)cc1)c1ccnc(S(C)(=O)=O)c1"}
{"assay": "binding", "setting": "1 µM", "remaining binding [%]": 74, "SMILES": "C[C@@H]1CCN(c2nccc(-c3cnn4ncccc34)n2)C1"}
{"assay": "binding, competition with immobilised ligand", "setting": "50 nM", "remaining binding [%]": 89, "SMILES": "C[C@@H]1CN(c2ccc3ncc(-c4ccc5[nH]nc(C6CC6)c5c4)n3n2)C[C@H](C)O1"}
{"assay": "binding, competition with immobilised ligand", "setting": "5 µM", "remaining binding [%]": 37, "SMILES": "FC(F)(F)Oc1cccc(-c2cnc3ccc(-c4ccncc4)nn23)c1"}
{"assay": "binding", "setting": "1 µM", "remaining binding [%]": 85, "SMILES": "CC1CCCN1c1nccc(-c2cnn3ncccc23)n1 (stereo not shown)"}
{"assay": "cell-free assay, competition with immobilised ligand", "setting": "1 µM", "remaining binding [%]": 76.4, "SMILES": "COc1cccc(CNC(=O)c2nc3scc(COCc4ccc(C(=O)O)cc4)c3c(=O)[nH]2)c1"}
{"assay": "binding", "setting": "1 µM", "remaining binding [%]": 92, "SMILES": "CN(CCCC(F)(F)F)c1nccc(-c2cnn3ncccc23)n1"}
{"assay": "cell-free assay, competition with immobilised ligand", "setting": "0.1 µM", "remaining binding [%]": 85, "SMILES": "Cn1cc(Cl)c2c(Oc3c(F)cc(Nc4cc(Cl)nc(N)n4)cc3F)ccnc21"}
{"assay": "binding, competition with immobilised ligand", "setting": "1 µM", "remaining binding [%]": 100, "SMILES": "CCN1CCN(Cc2ccc(C(=O)Nc3ccc(C)c(Oc4ccc5c(c4)CC(=O)N5)c3)cc2C(F)(F)F)CC1"}
{"assay": "binding", "setting": "1 µM", "remaining binding [%]": 100, "SMILES": "N[C@H]1CCN(c2nccc(-c3cnn4ncccc34)n2)C1"}
{"assay": "cell-free assay, competition with immobilised ligand", "setting": "1 µM", "remaining binding [%]": 74, "SMILES": "CNC(=O)Nc1ccc2c(c1)CC[C@@]21OC(=O)N(CC(=O)N(Cc2ccc(F)cc2)[C@@H](C)C(F)(F)F)C1=O"}
{"assay": "binding, competition with immobilised ligand", "setting": "1 µM", "remaining binding [%]": 7.6, "SMILES": "O=C(c1ccc(Nc2nccc(-c3cc4ccccc4s3)n2)cc1)N1CCC(N2CCCC2)CC1"}
{"assay": "binding, competition with immobilised ligand", "setting": "1 µM", "remaining binding [%]": 62, "SMILES": "COc1cnc(Nc2cccc(S(N)(=O)=O)c2)nc1N1CCN(c2ccccc2)CC1"}
{"assay": "binding, competition with immobilised ligand", "setting": "1 µM", "remaining binding [%]": 70, "SMILES": "O=C(NCC1CCOCC1)c1n[nH]cc1NC(=O)c1c(F)cccc1F"}
{"assay": "binding", "setting": "1 µM", "remaining binding [%]": 83, "SMILES": "CN(C)c1nccc(-c2cnc3ncccn23)n1"}
{"assay": "binding, competition with immobilised ligand", "setting": "10 µM", "remaining binding [%]": 17, "SMILES": "c1cncc(-c2cccc(Nc3nccc(NC4CCCCC4)n3)c2)c1"}
{"assay": "binding, competition with immobilised ligand", "setting": "1 µM", "remaining binding [%]": 26, "SMILES": "O=C(NCCCN1CCOCC1)c1ccc(Nc2nccc(-c3cc4ccccc4s3)n2)cc1"}
{"assay": "binding", "setting": "1 µM", "remaining binding [%]": 88, "SMILES": "F[C@@H]1CCN(c2nccc(-c3cnn4ncccc34)n2)C1"}
